ChEMBL document CHEMBL1132994, “Synthesis and anticonvulsant and neurotoxic properties of substituted N-phenyl derivatives of the phthalimide pharmacophore” (J Med Chem, 2000)
Active and inactive are the calls of the source. No cut-off for these calls is given here.

Key:
Mus musculus [1] = assay: Anticonvulsant activity in mice through seizures induced by maximal electroshock (MES) tests after ipb administration at a concentration of 300 mg/kg after 4 hours.; Inactive; format: functional, organism-based; set-up: dose 300 mg/kg
Mus musculus [2] = assay: Anticonvulsant activity in mice through seizures induced by maximal electroshock (MES) tests after ip administration at a concentration of 100 mg/kg after 30 min; Inactive; format: functional, organism-based; set-up: dose 100 mg/kg
Mus musculus [3] = assay: Anticonvulsant activity in mice through seizures induced by subcutaneous pentylenetetrazole (scPTZ) tests after ip administration at a concentration of 300 mg/kg after 30 min; Inactive; format: functional, organism-based; set-up: dose 300 mg/kg
Mus musculus [4] = assay: Neurotoxicity determined by rotarod test after intraperitoneal administration at a concentration of 300 mg/kg after 4 hours; Inactive; format: functional, organism-based; set-up: dose 300 mg/kg
Mus musculus [5] = assay: Anticonvulsant activity in mice through seizures induced by sc pentylenetetrazole (intraperitoneal administration at a concentration of 300 mg/kg after 4 hours; Inactive; format: functional, organism-based; set-up: dose 300 mg/kg
Mus musculus [6] = assay: Neurotoxicity by rotarod test after intraperitoneal administration at a concentration of 300 mg/kg after 30 minutes; Inactive; format: functional, organism-based; set-up: dose 300 mg/kg
Rattus norvegicus [7] = assay: Anticonvulsant activity in rats through seizures induced by maximal electroshock (MES) tests by oral administration of drug at a concentration of 30 mg/kg after 30 minutes; format: functional
In short: (§1)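 Rats given a single oral dose of 30 or 50 mg/kg, depending on compound; MES protection scored at 15, 30, 60, 120 and 240 min. Activity graded by fraction of animals protected (0-25%, 25-50%, 50-75%, 75-100%); neurotoxicity monitored at the same time points.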

Rattus norvegicus [8] = assay: Anticonvulsant activity was measured in rats through seizures induced by maximal electroshock (MES) tests by oral administration of drug at a concentration of 30 mg/kg after 2 hours.; format: functional; in short: as §1
Mus musculus [9] = assay: Anticonvulsant activity in mice through seizures induced by subcutaneous pentylenetetrazole (scPTZ) tests after ip administration at a concentration of 300 mg/kg after 4 hours; Inactive; format: functional, organism-based; set-up: dose 300 mg/kg
Mus musculus [10] = assay: Anticonvulsant activity in mice through seizures induced by maximal electroshock (MES) tests after ip administration at a concentration of 100 mg/kg after 30 min; Active; format: functional, organism-based; set-up: dose 100 mg/kg
Rattus norvegicus [11] = assay: (§2) Toxicity screening in rats dosed orally with the compound; No toxicity; format: functional, organism-based
In short: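 Rats given a single oral dose of 30 or 50 mg/kg, depending on compound. Minimal neurotoxicity was scored at 15, 30, 60, 120 and 240 min after dosing, alongside the MES test. Scores are graded by the percentage of animals affected.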

Mus musculus [12] = assay: Neurotoxicity by rotarod test after ip administration at a concentration of 300 mg/kg after 30 minutes; Active; format: functional, organism-based; set-up: dose 300 mg/kg
Mus musculus [13] = assay: Anticonvulsant activity in mice through seizures induced by subcutaneous pentylenetetrazole (scPTZ) test after ip administration at a concentration of 300 mg/kg after 30 min; Inactive; format: functional, organism-based; set-up: dose 300 mg/kg
Rattus norvegicus [14] = assay: Anticonvulsant activity was measured in rats through seizures induced by maximal electroshock (MES) tests by oral administration of drug after 4 hours.; format: functional; in short: as §1
Rattus norvegicus [15] = assay: Anticonvulsant activity in rats through seizures induced by maximal electroshock (MES) tests after oral administration at a concentration of 30 mg/kg after 1 hour.; format: functional; in short: as §1
Mus musculus [16] = assay: Anticonvulsant activity in mice through seizures induced by maximal electroshock (MES) tests after ip administration at a concentration of 300 mg/kg after 4 hours; Inactive; format: functional, organism-based; set-up: dose 300 mg/kg
Rattus norvegicus [17] = assay: Anticonvulsant activity in rats through seizures induced by maximal electroshock (MES) tests by oral administration of drug at a concentration of 30 mg/kg after 15 minutes; No activity; format: functional, organism-based; set-up: dose 30 mg/kg; in short: as §1
Mus musculus [18] = assay: Anticonvulsant activity in mice through seizures induced by sc pentylenetetrazole (intraperitoneal administration at a concentration of 300 mg/kg after 30 min; Inactive; format: functional, organism-based; set-up: dose 300 mg/kg
Mus musculus [19] = assay: Anticonvulsant activity in mice through seizures induced by maximal electroshock (MES) tests after ip administration at a concentration of 300 mg/kg after 4 hours; Active; format: functional, organism-based; set-up: dose 300 mg/kg
Mus musculus [20] = assay: Neurotoxicity by rotarod test after intraperitoneal administration at a concentration of 300 mg/kg after 4 hours.; Inactive; format: functional, organism-based; set-up: dose 300 mg/kg
Mus musculus [21] = assay: Neurotoxicity by rotarod test after intraperitoneal administration at a concentration of 300 mg/kg after 30 minutes.; active; format: functional, organism-based; set-up: dose 300 mg/kg
Rattus norvegicus [22] = assay: Anticonvulsant activity was measured in rats through seizures induced by maximal electroshock (MES) tests by oral administration of drug after 30 minutes.; format: functional; in short: as §1
Rattus norvegicus [23] = assay: Anticonvulsant activity was measured in rats through seizures induced by maximal electroshock (MES) tests by oral administration of drug after 15 minutes.; format: functional; in short: as §1
[24] = dose eliciting minimal neurological toxicity in 50% of animals.; format: organism-based; details: rat, in vivo
Mus musculus [25] = assay: Neurotoxicity by rotarod test after intraperitoneal administration at a concentration of 300 mg/kg after 30 minutes; active; format: functional, organism-based; set-up: dose 300 mg/kg
Rattus norvegicus [26] = assay: Anticonvulsant activity was measured in rats through seizures induced by maximal electroshock (MES) tests by oral administration of drug after 1 hour.; format: functional; in short: as §1
Rattus norvegicus [27] = assay: Effective dose required to assure anticonvulsant protection in 50% of rats dosed orally by scPTZ test.; format: functional; details: po
In short: (§3)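 Rats dosed orally; ED50 is the dose giving anticonvulsant protection in 50% of animals in the MES or scPtz test. TD50 is the minimal neurotoxic dose in 50% of animals. Time to peak effect was also determined.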

Rattus norvegicus [28] = assay: Anticonvulsant activity was measured in rats through seizures induced by maximal electroshock (MES) tests by oral administration of drug after 2 hours.; format: functional; in short: as §1
Mus musculus [29] = assay: Anticonvulsant activity in mice through seizures induced by maximal electroshock (MES) tests after ip administration at a concentration of 300 mg/kg after 4 hours; active; format: functional, organism-based; set-up: dose 300 mg/kg
Mus musculus [30] = assay: Anticonvulsant activity in mice through seizures induced by maximal electroshock (MES) tests after intraperitoneal administration at a concentration of 100 mg/kg after 30 min; active; format: functional, organism-based; set-up: dose 100 mg/kg
Rattus norvegicus [31] = assay: as §2; format: organism-based; details: in vivo, po
Rattus norvegicus [32] = assay: Effective dose required to assure anticonvulsant protection in 50% of rats dosed orally by MES test.; format: functional; details: po; in short: as §3
Mus musculus [33] = assay: Anticonvulsant activity in mice through seizures induced by maximal electroshock (MES) tests after ip administration at a concentration of 300 mg/kg after 4 hour; Active; format: functional, organism-based; set-up: dose 300 mg/kg
Mus musculus [34] = assay: Neurotoxicity by rotarod test after intraperitoneal administration at a concentration of 300 mg/kg after 30 minutes; Active; format: functional, organism-based; set-up: dose 300 mg/kg
Mus musculus [35] = assay: Neurotoxicity by rotarod test after intraperitoneal administration at a concentration of 300 mg/kg after 4 hours; Active; format: functional, organism-based; set-up: dose 300 mg/kg

Row | SMILES | Activity (Mus musculus [2]) | Activity (Mus musculus [3]) | Activity (Mus musculus [4]) | Activity (Mus musculus [5]) | Activity (Mus musculus [6]) | Activity (Mus musculus [9]) | Activity (Mus musculus [10]) | Activity in animals (Rattus norvegicus [14]) | Activity (Mus musculus [16]) | Activity (Mus musculus [18]) | Activity (Mus musculus [19]) | further results
1 | O=C1c2ccccc2C(=O)N1c1ccc([N+](=O)[O-])cc1Cl | inactive | inactive | inactive | inactive | inactive | – | – | – | – | – | – | Activity (Mus musculus [1]): inactive
2 | Nc1ccc(N2C(=O)c3ccccc3C2=O)cc1 | – | – | inactive | – | – | inactive | Active | 25% | inactive | – | – | Activity in animals (Rattus norvegicus [7]): 25%; Activity in animals (Rattus norvegicus [8]): 50%; Toxicity (Rattus norvegicus [11]): Not toxic; Activity (Mus musculus [12]): Active; Activity (Mus musculus [13]): inactive; Activity in animals (Rattus norvegicus [15]): 75%; Activity in animals (Rattus norvegicus [17]): No activity
3 | O=C1c2ccccc2C(=O)N1c1ccc([N+](=O)[O-])cc1 | inactive | – | inactive | inactive | inactive | – | – | – | inactive | inactive | – | –
4 | Cc1cc([N+](=O)[O-])ccc1N1C(=O)c2ccccc2C1=O | inactive | inactive | inactive | inactive | inactive | – | – | – | – | – | Active | –
5 | Cc1c(N2C(=O)c3ccccc3C2=O)cccc1[N+](=O)[O-] | inactive | – | inactive | inactive | inactive | – | – | – | inactive | inactive | – | –
6 | COC(=O)c1ccccc1N1C(=O)c2ccccc2C1=O | – | – | – | inactive | – | – | – | – | inactive | inactive | – | Activity (Mus musculus [20]): inactive; Activity (Mus musculus [21]): Active
7 | O=C1NC(=O)C(c2ccccc2)(c2ccccc2)N1 [PHENYTOIN] | – | inactive | inactive | – | – | inactive | – | 25% | – | – | – | Activity in animals (Rattus norvegicus [22]): 100%; Activity in animals (Rattus norvegicus [23]): 100%; TD50 [24]: > 3000 mg/kg; Activity (Mus musculus [25]): Active; Activity in animals (Rattus norvegicus [26]): 100%; ED50 (Rattus norvegicus [27]): > 800 mg/kg; Activity in animals (Rattus norvegicus [28]): 100%; Activity (Mus musculus [29]): Active; Activity (Mus musculus [30]): Active
8 | Cc1c(N)cccc1N1C(=O)c2ccccc2C1=O | – | inactive | inactive | inactive | inactive | – | Active | 100% | – | – | Active | Activity in animals (Rattus norvegicus [22]): 100%; Activity in animals (Rattus norvegicus [23]): 100%; TD50 [24]: > 400 mg/kg; Toxicity (Rattus norvegicus [31]): No toxicity; ED50 (Rattus norvegicus [32]): 8 mg/kg; Activity in animals (Rattus norvegicus [26]): 100%; ED50 (Rattus norvegicus [27]): > 200 mg/kg; Activity in animals (Rattus norvegicus [28]): 100%
9 | Cc1cccc([N+](=O)[O-])c1N1C(=O)c2ccccc2C1=O | inactive | – | inactive | – | inactive | inactive | – | – | – | inactive | – | Activity (Mus musculus [33]): Active
10 | Cc1cc(N)ccc1N1C(=O)c2ccccc2C1=O | – | inactive | – | inactive | – | – | Active | – | – | – | Active | Activity (Mus musculus [34]): Active; Activity (Mus musculus [35]): Active
